Measured values from ChEMBL document CHEMBL2321805, “N-methyldihydroquinazolinone derivatives of Retro-2 with enhanced efficacy against Shiga toxin” (J Med Chem, 2013).
Calls of active or inactive are those of the source. No cut-off for these calls is given here.

Assays:
HeLa [1] = assay: Cytoprotective activity against shiga toxin-induced cytotoxicity in human HeLa cells at 30 uM incubated for 4 hrs prior to shiga toxin addition measured after 20 hrs by liquid scintillation counting analysis relative to Retro-2; type: functional
HeLa [2] = assay: Cytoprotective activity against shiga toxin-induced cytotoxicity in human HeLa cells at 30 uM incubated for 4 hrs prior to shiga toxin addition measured after 20 hrs by liquid scintillation counting analysis; type: functional, cell-based
HeLa [3] = assay: Inhibition of shiga toxin retrograde transport in human HeLa cells after 20 mins by sulfation assay relative to control; type: functional
HeLa [4] = assay: Inhibition of shiga toxin retrograde transport in human HeLa cells assessed as relocalization of syntaxin 5 at 20 uM after 30 mins by immunofluorescence staining; type: functional, cell-based
Summary of the method: (§1)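 HeLa cells were treated for 30 min with 20 μM compound or DMSO carrier, then fixed. They were immunolabeled for syntaxin 5 and the Golgi marker giantin and imaged by confocal microscopy with a 60× oil objective (NA 1.4). Maximum projections of 6–8 Z slices at 250 nm spacing are shown.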

HeLa [5] = assay: Inhibition of shiga toxin retrograde transport in human HeLa cells assessed as change in golgi apparatus morphology at 20 uM after 30 mins by immunofluorescence staining; type: functional, cell-based; summary of the method: as §1

SMILES	Activity (HeLa [1])	EC50 (HeLa [2])	inhibition (INH) (HeLa [3])	inhibition (HeLa [4])	inhibition (HeLa [5])
Cn1cc(C2Nc3ccccc3C(=O)N2c2ccccc2)c2ccccc21 (racemic)	0%	–	–	–	–
Cc1ccc(C2N(C)c3ccccc3C(=O)N2c2ccccc2)s1 (racemic)	275%	10.2 µM	38.7%	–	–
Cc1ccc(C2N(C)c3ccccc3C(=O)N2c2ccccc2S(=O)(=O)c2ccccc2)s1 (racemic)	145%	8 µM	–	–	–
CCc1ccc(C2N(C)c3ccccc3C(=O)N2c2ccccc2)s1 (racemic)	323%	4.2 µM	0%	–	–
Cc1ccc(C2Nc3ccc(F)cc3C(=O)N2c2ccccc2)s1 (racemic)	167.2%	10.6 µM	–	–	–
Cc1ccc(C2Nc3ccccc3C(=O)N2c2ccccc2)s1 (racemic)	100%	27.3 µM	36.9%	Active	–
O=C1c2ccccc2NC(c2ccccc2)N1c1ccccc1 (racemic)	0%	–	–	–	–
COc1cccc(C2Nc3ccccc3C(=O)N2c2ccccc2)c1 (racemic)	0%	–	–	–	–
O=C1c2ccccc2NC(c2cccnc2)N1c1ccccc1 (racemic)	0%	–	–	–	–
O=C1c2ccccc2NC(c2cccs2)N1c1ccccc1 (racemic)	0%	–	–	–	–
O=C1c2ccccc2NC(c2ccc(Br)s2)N1c1ccccc1 (racemic)	146%	13.7 µM	–	–	–
CSc1ccc(C2Nc3ccccc3C(=O)N2c2ccccc2)s1 (racemic)	249%	7.8 µM	–	–	–
O=C1c2ccccc2NC(c2ccc(-c3ccccc3)s2)N1c1ccccc1 (racemic)	287%	3.7 µM	–	–	–
O=C1c2ccccc2NC(c2ccc(-c3cccs3)s2)N1c1ccccc1 (racemic)	111.6%	5.1 µM	–	–	–
O=C1c2ccccc2NC(c2ccc(-c3ccccn3)s2)N1c1ccccc1 (racemic)	468%	12 µM	–	–	–
O=C1c2ccccc2NC(c2ccc(-c3ccco3)s2)N1c1ccccc1 (racemic)	438%	4 µM	–	–	–

SMILES	Activity (HeLa [1])	EC50 (HeLa [2])	inhibition (INH) (HeLa [3])	inhibition (HeLa [4])	inhibition (HeLa [5])
Cc1nc(-c2ccc(C3Nc4ccccc4C(=O)N3c3ccccc3)s2)cs1 (racemic)	271%	1.4 µM	0%	–	–
CSc1ccc(C2N(C)c3ccccc3C(=O)N2c2ccccc2)s1 (racemic)	265.9%	4.8 µM	–	–	–
CN1c2ccccc2C(=O)N(c2ccccc2)C1c1ccc(Br)s1 (racemic)	118%	3.4 µM	–	–	–
CN1c2ccccc2C(=O)N(c2ccccc2)C1c1ccc(-c2ccccc2)s1 (racemic)	309%	2.1 µM	–	–	–
CN1c2ccccc2C(=O)N(c2ccccc2)C1c1ccc(-c2ccco2)s1 (racemic)	140.4%	1.5 µM	–	–	–
Cc1nc(-c2ccc(C3N(C)c4ccccc4C(=O)N3c3ccccc3)s2)cs1 (racemic)	301%	0.3 µM	0%	Active	Active
Cc1ccc(C2N(C)c3ccccc3C(=O)N2c2ccccc2Cl)s1 (racemic)	230%	8.2 µM	–	–	–
Cc1ccc(C2N(C)c3ccccc3C(=O)N2c2ccccc2I)s1 (racemic)	254%	5.4 µM	–	–	–
COc1ccccc1N1C(=O)c2ccccc2N(C)C1c1ccc(C)s1 (racemic)	264.4%	5.4 µM	–	–	–
CSc1ccccc1N1C(=O)c2ccccc2N(C)C1c1ccc(C)s1 (racemic)	150.6%	3.8 µM	–	–	–
Cc1ccc(C2N(C)c3ccccc3C(=O)N2c2ccccc2F)s1 (racemic)	208.6%	5.5 µM	–	–	–
Cc1ccsc1C1Nc2ccccc2C(=O)N1c1ccccc1 (racemic)	0%	–	–	–	–
CCc1ccc(C2Nc3ccccc3C(=O)N2c2ccccc2)s1 (racemic)	166%	8.7 µM	13.5%	–	–
Cc1ccc(C2Nc3ccccc3C(=O)N2c2ccccc2Cl)s1 (racemic)	211%	14.8 µM	–	–	–
Cc1ccc(C2N(C)c3ccccc3C(=O)N2c2ccccc2)s1 (single isomer, unassigned; form 1)	inactive	–	–	–	–
Cc1ccc(C2N(C)c3ccccc3C(=O)N2c2ccccc2)s1 (single isomer, unassigned; form 2)	Active	–	–	–	–
